Laboratory results as given in PubChem BioAssay AID624165 (Southern Research Specialized Biocontainment Screening …, 2012).
Calls of active or inactive are those of the source.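 How the source made its calls: active means inhibition of 30% or more at any tested concentration; inactive means the rest.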

tested on: Plasmodium falciparum M18 aspartyl aminopeptidase (PfM18AAP); assay: PFM18AAP inhibitors, dose response, selectivity assay for PFM1AAP inhibitor project, biochemical, QFRET, H-Glu-NHMec substrate, set 3 (AID 624165); details: Recombinant PfM18AAP, H-Glu-NHMec fluorogenic cleavage; series mostly up to 100 µM; inhibition: at the top concentration
How it was run: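 Assay system – recombinant PfM18AAP enzyme · Quantity – enzyme 5 µg/mL · Medium – pH 7.5 Tris, 2 mM CoCl2 · Compound dosing – 10-point twofold dilution series, 100 down to 0.2 µM · Schedule – reaction 90 min, room temperature · Detection – fluorescence at 370/460 nm · Benchmarks – no-enzyme background wells · Replication – each compound tested in triplicate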

inhibition, inactive:
O=C(NCCc1ccc2c(c1)OCO2)C1CCN(S(=O)(=O)c2cc(Br)c(Br)s2)CC1 6.44%
O=C(NCc1ccc(F)cc1)C1CCN(S(=O)(=O)c2sccc2Br)CC1 4.56%
O=C(NCc1ccc2c(c1)OCO2)C1CCN(S(=O)(=O)c2cc(Br)c(Br)s2)CC1 4.8%
O=C(Nc1ccc2c(c1)OCO2)C1CCN(S(=O)(=O)c2cc(Br)c(Br)s2)CC1 -0.06%
O=C(NCCc1ccc2c(c1)OCO2)C1CCN(S(=O)(=O)c2sccc2Br)CC1 5.41%
O=C(NCCc1ccc2c(c1)OCO2)C1CCN(S(=O)(=O)c2ccc(Br)s2)CC1 6.12%
O=C(NCc1cccc(F)c1)C1CCN(S(=O)(=O)c2ccc(Br)s2)CC1 2.41%
O=C(Nc1ccc2c(c1)OCO2)C1CCN(S(=O)(=O)c2ccc(Br)s2)CC1 1.63%
O=C(NCc1ccc2c(c1)OCO2)C1CCN(S(=O)(=O)c2ccc(Cl)s2)CC1 10.5%
O=C(NCc1ccccc1F)C1CCN(S(=O)(=O)c2ccc(Br)s2)CC1 5.87%
O=C(NCc1cccc(F)c1)C1CCN(S(=O)(=O)c2ccc(Cl)s2)CC1 11.8%
O=C(Nc1ccc2c(c1)OCO2)C1CCN(S(=O)(=O)c2ccc(Br)cc2)CC1 -2.22%
O=C(NCc1cccc(F)c1)C1CCN(S(=O)(=O)c2ccc(Br)cc2)CC1 5.49%
O=C(NCCc1ccc2c(c1)OCO2)C1CCN(S(=O)(=O)c2ccc(Br)cc2)CC1 0.75%
O=C(NCc1ccccc1F)C1CCN(S(=O)(=O)c2ccc(Br)cc2)CC1 1.27%
O=C(NCc1ccc(F)cc1)C1CCN(S(=O)(=O)c2ccc(Cl)s2)CC1 -10%
O=C(Nc1ccc2c(c1)OCO2)C1CCN(S(=O)(=O)c2ccc(Cl)s2)CC1 2.63%
O=C(NCc1ccc2c(c1)OCO2)C1CCN(S(=O)(=O)c2ccc(Br)cc2)CC1 3.21%
O=C(NCc1ccc(F)cc1)C1CCN(S(=O)(=O)c2ccc(Br)cc2)CC1 14.5%
O=C(NCc1ccccc1F)C1CCN(S(=O)(=O)c2sccc2Br)CC1 1.26%
O=C(NCc1ccc2c(c1)OCO2)C1CCN(S(=O)(=O)c2sccc2Br)CC1 4.54%
O=C(NCc1cccc(F)c1)C1CCN(S(=O)(=O)c2cc(Br)c(Br)s2)CC1 2.39%
O=C(NCc1ccccc1F)C1CCN(S(=O)(=O)c2cc(Br)c(Br)s2)CC1 1.25%
O=C(NCc1ccc2c(c1)OCO2)C1CCN(S(=O)(=O)c2ccc(Br)s2)CC1 -8.16%
O=C(NCCc1ccc2c(c1)OCO2)C1CCN(S(=O)(=O)c2ccc(Cl)s2)CC1 3.06%
O=C(Nc1ccc2c(c1)OCO2)C1CCN(S(=O)(=O)c2sccc2Br)CC1 -1.28%
O=C(NCc1ccc(F)cc1)C1CCN(S(=O)(=O)c2cc(Br)c(Br)s2)CC1 11.3%
O=C(NCc1ccccc1F)C1CCN(S(=O)(=O)c2ccc(Cl)s2)CC1 6.81%
O=C(NCc1cccc(F)c1)C1CCN(S(=O)(=O)c2sccc2Br)CC1 4.41%
O=C(NCc1ccc(F)cc1)C1CCN(S(=O)(=O)c2ccc(Br)s2)CC1 2.15%
